Measurements published in ChEMBL document CHEMBL1138784, “Rational design, synthesis, and biological evaluation of bis(pyrimido[5,6,1-de]acridines) and bis(pyrazolo[3,4,5-kl]acridine-5-carboxamides) as new anticancer agents” (J Med Chem, 2004).
One block for each molecule: values may come before it.

Assays:
DU-145 [1] = test: Percent growth of prostate DU-145 cell line was determined at 10e-5 M concentration after 48 hr of exposing; format: functional, Homo sapiens
[2] = Percent growth of melanoma LOX IMV1 cell line was determined at 10e-8 M concentration after 48 hr of exposing; format: functional, Homo sapiens
In short: (§1)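 NCI sulforhodamine B screen. Cells seeded by growth rate, 24 h drug-free, then 48 h exposure to 10^-8, 10^-6 or 10^-5 M. Protein-stain optical density expressed as percent growth relative to untreated control (100%); negative values indicate cell kill.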

[3] = Cytotoxicity against human MKN45 cancer cell line was determined after 1 hr; format: cell-based; settings: Cancer cell lines
In short: (§2)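 MTT colorimetric assay. Cells seeded by growth characteristics and preincubated 24 h, then exposed to drug for 1 h or 144 h at 37 °C, 5% CO2. H460M, MKN45 and PC-3 were grown in RPMI 1640 with 10% FCS. HCT116 was grown in D-MEM with 10% FBS and 2 mM glutamine.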

OVCAR-4 [4] = test: Percent growth of ovarian OVCAR-4 cell line was determined at 10e-8 M concentration after 48 hr of exposing; format: functional, Homo sapiens; in short: as §1
OVCAR-4 [5] = test: Percent growth of ovarian OVCAR-4 cell line was determined at 10e-5 M concentration after 48 hr of exposing; format: functional, Homo sapiens; in short: as §1
[6] = Cytotoxicity against human H460M cancer cell line was determined after 144 hr; format: functional, cell-based; settings: Cancer cell lines; in short: as §2
OVCAR-4 [7] = test: Percent growth of ovarian OVCAR-4 cell line was determined at 10e-6 M concentration after 48 hr of exposing; format: functional, Homo sapiens; in short: as §1
[8] = Percent growth of melanoma LOX IMV1 cell line was determined at 10e-5 M concentration after 48 hr of exposing; format: functional, Homo sapiens; in short: as §1
SNB-19 [9] = test: Percent growth of CNS SNB-19 cell line was determined at 10e-8 M concentration after 48 hr of exposing; format: functional, Homo sapiens; in short: as §1
786-0 [10] = test: Percent growth of renal 786-O cell line was determined at 10e-6 M concentration after 48 h of exposing; format: functional, Homo sapiens; in short: as §1
[11] = Cytotoxicity against human HCT116 cancer cell line was determined after 1 hr; format: cell-based; settings: HCT-116, 1 h; in short: as §2
HCT-116 = test: Cytotoxicity against human HCT116 cancer cell line was determined after 144 hr; format: functional, cell-based; settings: HCT-116, 144 h; in short: as §2
SNB-19 [12] = test: Percent growth of CNS SNB-19 cell line was determined at 10e-5 M concentration after 48 hr of exposing; format: functional, Homo sapiens; in short: as §1
LoVo [13] = test: (§3) Cytotoxicity against doxorubicin resistant LoVo cell line was determined against 1 hour; format: functional, cell-based; settings: Homo sapiens
In short: (§4)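 MTT assay on doxorubicin-sensitive LoVo and resistant LoVo/Dx cells, 24 h preincubation, then 1 h or 144 h drug exposure at 37 °C, 5% CO2. IC50 in nM. Resistance index is IC50 on LoVo/Dx divided by IC50 on LoVo.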

NCI-H460 [14] = test: Percent growth of lung NCI-H460 cell line was determined at 10e-8 M concentration after 48 hr of exposing; format: functional, Homo sapiens; in short: as §1
786-0 [15] = test: Percent growth of renal 786-O cell line was determined at 10e-5 M concentration after 48 hr of exposing; format: functional, Homo sapiens; in short: as §1
MCF7 [16] = test: Percent growth of breast MCF-7 cell line was determined at 10e-5 M concentration after 48 hr of exposing; format: functional, Homo sapiens
NCI-H460 [17] = test: Percent growth of lung NCI-H460 cell line was determined at 10e-6 M concentration after 48 hr of exposing; format: functional, Homo sapiens; in short: as §1
SNB-19 [18] = test: Percent growth of CNS SNB-19 cell line was determined at 10e-6 M concentration after 48 hr of exposing; format: functional, Homo sapiens; in short: as §1
MOLT-4 [19] = test: Percent growth of leukemia MOLT-4 cell line was determined at 10e-8 M concentration after 48 hr of exposing; format: functional, Homo sapiens; in short: as §1
MCF7 [20] = test: Percent growth of breast MCF-7 cell line was determined at 10e-6 M concentration after 48 h of exposing; format: functional, Homo sapiens
LoVo [21] = test: Cytotoxicity against human LoVo cancer cell line was determined after 144 hr; format: functional, cell-based; in short: as §4
HT-29 = test: Cytotoxicity is determined as the concentration required to inhibit the growth of human colon adenocarcinoma (HT-29) cell line; format: functional, cell-based
MOLT-4 [22] = test: Percent growth of leukemia MOLT-4 cell line was determined at 10e-6 M concentration after 48 h of exposing; format: functional, Homo sapiens; in short: as §1
[23] = Cytotoxicity against human LoVo cancer cell line was determined after 1 hr; format: cell-based; in short: as §4
786-0 [24] = test: Percent growth of renal 786-O cell line was determined at 10e-8 M concentration after 48 h of exposing; format: functional, Homo sapiens; in short: as §1
SW-620 [25] = test: Percent growth of colon SW-620 cell line was determined at 10e-8 M concentration after 48 hr of exposing; format: functional, Homo sapiens; in short: as §1
MKN-45 = test: Cytotoxicity against human MKN45 cancer cell line was determined after 144 hr; format: functional, cell-based; settings: MKN-45, 144 h; in short: as §2
[26] = Cytotoxicity against human PC3 cancer cell line was determined after 1 hr; format: cell-based; settings: Cancer cell lines; in short: as §2
[27] = Cytotoxicity against human H460M cancer cell line was determined after 1 hr; format: cell-based; settings: Cancer cell lines; in short: as §2
SW-620 [28] = test: Percent growth of colon SW-620 cell line was determined at 10e-5 M concentration after 48 hr of exposing; format: functional, Homo sapiens; in short: as §1
PC-3 = test: Cytotoxicity against human PC3 cancer cell line was determined after 144 hr; format: functional, cell-based; settings: PC-3, 144 h; in short: as §2
[29] = Percent growth of melanoma LOX IMV1 cell line was determined at 10e-6 M concentration after 48 hr of exposing; format: functional, Homo sapiens; in short: as §1
SW-620 [30] = test: Percent growth of colon SW-620 cell line was determined at 10e-6 M concentration after 48 hr of exposing; format: functional, Homo sapiens; in short: as §1
LoVo [31] = test: Ratio of IC50 against sensitive LoVo cell line and that of doxorubicin resistance LoVo cell line was determined after 1 hr exposure; format: functional, Homo sapiens
MOLT-4 [32] = test: Percent growth of leukemia MOLT-4 cell line was determined at 10e-5 M concentration after 48 hr of exposing; format: functional, Homo sapiens; in short: as §1
LoVo [33] = test: Cytotoxicity against doxorubicin resistant LoVo cell line was determined against 144 hrs; format: functional, cell-based; settings: Homo sapiens; in short: as §4
MCF7 [34] = test: Percent growth of breast MCF-7 cell line was determined at 10e-8 M concentration after 48 hr of exposing; format: functional, Homo sapiens
NCI-H460 [35] = test: Percent growth of lung NCI-H460 cell line was determined at 10e-5 M concentration after 48 hr of exposing; format: functional, Homo sapiens; in short: as §1
DU-145 [36] = test: Percent growth of prostate DU-145 cell line was determined at 10e-6 M concentration after 48 hr of exposing; format: functional, Homo sapiens
DU-145 [37] = test: Percent growth of prostate DU-145 cell line was determined at 10e-8 M concentration after 48 h of exposing; format: functional, Homo sapiens
Nucleic Acid = test: Binding site preference is determined as the ratio of Poly (dA-dT)2 to Poly (dG-dC)2; format: nucleic-acid assay
In short: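 Ethidium displacement fluorometry at pH 7.0 (10 mM Na2HPO4, 10 mM NaH2PO4, 1 mM EDTA) with 1.26 μM ethidium bromide and 1 μM [poly(dA-dT)]2 or [poly(dG-dC)]2, 20 °C. Ex 546 nm, em 595 nm, drug added serially from a DMSO stock. Preference taken from the [AT]/[GC] ratio of C50 values, counted significant only below 0.7 or above 1.3.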

[38] = as §3; format: cell-based; settings: Homo sapiens; in short: as §4

Binding site preference (Nucleic Acid): 2.1
SMILES: CN(C)CCN1Nc2c3ccccc3nc3c(C(=O)NCCCN(C)CCCNC(=O)c4ccc5c6c(c7ccccc7nc46)NN5CCN(C)C)ccc1c23
Growth (DU-145 [1]): -40%
Growth [2]: 22%
IC50 [3]: 6.8 nM
Growth (OVCAR-4 [4]): 41%
Growth (OVCAR-4 [5]): -40%
IC50 [6]: 4.4 nM
Growth (OVCAR-4 [7]): -17%
Growth [8]: -57%
Growth (SNB-19 [9]): 40%
Growth (786-0 [10]): 5%
IC50 [11]: 12 nM
IC50 (HCT-116): 19 nM
Growth (SNB-19 [12]): -31%
IC50 (LoVo [13]): 3600 nM
Growth (NCI-H460 [14]): 12%
Growth (786-0 [15]): -48%
Growth (MCF7 [16]): -35%
Growth (NCI-H460 [17]): -6%
Growth (SNB-19 [18]): -7%
Growth (MOLT-4 [19]): 28%
Growth (MCF7 [20]): 2%
IC50 (LoVo [21]): 1.1 nM
IC50 (HT-29): 3 nM
Growth (MOLT-4 [22]): 7%
IC50 [23]: 150 nM
Growth (786-0 [24]): 30%
Growth (SW-620 [25]): 37%
IC50 (MKN-45): 0.6 nM
IC50 [26]: 12 nM
IC50 [27]: 7.2 nM
Growth (SW-620 [28]): -45%
IC50 (PC-3): 6 nM
Growth [29]: 5%
Growth (SW-620 [30]): 14%
Resistance index (LoVo [31]): 24
Growth (MOLT-4 [32]): -27%
IC50 (LoVo [33]): 400 nM
Growth (MCF7 [34]): 18%
Growth (NCI-H460 [35]): -53%
Growth (DU-145 [36]): -23%
Growth (DU-145 [37]): 25%

Binding site preference (Nucleic Acid): 1.7
SMILES: CN(C)CCn1c(=O)c2ccc(NCCCN(C)CCCNc3ccc4c(=O)n(CCN(C)C)c(=O)n5c6ccc(O)cc6c(=O)c3c45)c3c(=O)c4cc(O)ccc4n(c1=O)c23
Growth (DU-145 [1]): -42%
Growth [2]: 20%
IC50 [3]: < 0.001 nM
Growth (OVCAR-4 [4]): 42%
Growth (OVCAR-4 [5]): -36%
IC50 [6]: < 0.001 nM
Growth (OVCAR-4 [7]): -37%
Growth [8]: -77%
Growth (SNB-19 [9]): 34%
Growth (786-0 [10]): 1%
IC50 [11]: 0.06 nM
IC50 (HCT-116): < 0.001 nM
Growth (SNB-19 [12]): -17%
Growth (NCI-H460 [14]): 11%
Growth (786-0 [15]): -52%
Growth (MCF7 [16]): -32%
Growth (NCI-H460 [17]): -23%
Growth (SNB-19 [18]): -4%
IC50 [38]: 810 nM
Growth (MOLT-4 [19]): -4%
Growth (MCF7 [20]): -1%
IC50 (LoVo [21]): 3.9 nM
IC50 (HT-29): < 0.1 nM
Growth (MOLT-4 [22]): -37%
IC50 [23]: 98 nM
Growth (786-0 [24]): 36%
Growth (SW-620 [25]): 36%
IC50 (MKN-45): < 0.001 nM
IC50 [26]: 2 nM
IC50 [27]: < 0.001 nM
Growth (SW-620 [28]): -8%
IC50 (PC-3): 0.01 nM
Growth [29]: -50%
Growth (SW-620 [30]): 10%
Resistance index (LoVo [31]): 8.3
Growth (MOLT-4 [32]): -60%
IC50 (LoVo [33]): 59 nM
Growth (MCF7 [34]): 16%
Growth (NCI-H460 [35]): -60%
Growth (DU-145 [36]): -6%
Growth (DU-145 [37]): 32%
